Results reported in PubChem BioAssay.
Records with an inconclusive call do not appear. Activity calls are given as the source filed them.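 Rule for the calls, unless noted: active = inhibition over a set limit, the all-compound mean plus 3 SD, in both replicate runs; inconclusive = over that limit in just one replicate run; inactive = at or under that limit in both runs.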

Key:
[1] = S. cerevisiae growth inhibition in permissive medium (OD615), pilot counter-assay for S. cerevisiae lifespan shortening project, permissive growth control (AID 705;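 active = growth inhibition above 25% in both replicates, a cutoff set 3 SD above the mean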); settings: OD615, 24 h, at 10 µM, stronger effect = higher value
Method in brief: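 Test system: Saccharomyces cerevisiae strain carrying genetically modified DeaD replicative-lifespan system; buffer or medium: SC raffinose/galactose permissive medium; dosing: one dose 10 µM, DMSO 0.25% final; times: 24 h exposure, 30 °C; measured by: OD at 615 nm; read-out basis: growth inhibition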

[2] = S. cerevisiae growth inhibition in restrictive medium, OD615, pilot screen, restrictive growth control, yeast lifespan reduction project (AID 706;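 active = growth inhibition above a set limit, 3 SD over mean compound inhibition, in both replicates, cut at about 43% in these data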;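 note: modified DeaD lifespan yeast strain shifted to restrictive glucose medium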); settings: OD615, 48 h, at 10 µM, stronger effect = higher value
Method in brief: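 material = engineered S. cerevisiae DeaD strain | buffer or medium = glucose-based CSMM-D restrictive medium | dosing = one concentration, 10 µM final, 0.25% DMSO | schedule = 4 h pre-growth plus 48 h compound exposure, 30 °C | detection = OD615 absorbance reading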

[3] = doxorubicin toxicity protection in MRP-1 cells – H69AR cells, CellTiter-Glo, duplicate, MRP-1 activator project, pilot screen (AID 807;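 active = viability increase at or above a cutoff of the median across tested compounds plus 3 SD, cut at about 8.5% in these data, passing the limit was not always enough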;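 note: compound pretreatment 18-22 h then 72 h combined with doxorubicin; 0% = doxorubicin alone and 100% = vehicle without doxorubicin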); settings: H69AR viability with doxorubicin, CellTiter-Glo luminescence; at 10 µM; stronger effect = higher value
[4] = viability of HCT116 without oncogenic beta-catenin – human colon tumor cells, pilot screen (AID 823;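 active = cell viability at or below a set limit in both duplicate runs, the limit being the all-compound median minus 4 SD, cut at about 23% in these data, passing the limit was not always enough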;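 note: 0% = wells killed by 20 µM Hyamine and 100% = untreated DMSO cell wells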); settings: HCT116 beta-catenin knockout viability, CellTiter-Glo, 60 h; at 10 µM; stronger effect = lower value
[5] = viability of PTEN-null HCT116 cells – cell-based, HCT116 clonal line, CellTiter-Glo, pilot screen (AID 824;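 active = viability at or below 27.92% in each of two runs, the all-compound median minus 4 SD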;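 note: 0% = 20 µM Hyamine control and 100% = vehicle cell control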); settings: HCT116 PTEN-deleted viability, 60 h, at 10 µM, stronger effect = lower value
[6] = RAM pathway blockade in budding yeast – dse1pr::URA3 reporter, 5-FOA selection, pilot screen (AID 869);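 note: 0% = DMSO wells with no growth and 100% = 10 µM 1-NA-PP1 with full growth; RAM network block rescues cells from 5-FOA so hits raise OD615 growth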; settings: S. cerevisiae dse1pr::URA3 5-FOA growth, OD615, 2 d; at 10 µM; stronger effect = higher value; strain carries analog-sensitive mutant Cbk1 kinase
[7] = RAM signaling pathway blockade in yeast – S. cerevisiae, Pdr1DBD-CYC8 efflux-inhibited sensitized strain, primary screen (AID 1298;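 active = RAM network inhibition above 8.4% in each of two replicates, 3 SD over the compound average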;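 note: 0% = DMSO untreated cells without growth and 100% = 10 µM 1-NA-PP1 full growth; higher means more yeast growth rescued from 5-FOA killing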); settings: S. cerevisiae cbk1-as DSE1-URA3 strain, 5-FOA growth OD615, 2 d; at 50 µM; stronger effect = higher value

CCOC(=O)C1C(=O)CC(C)(O)C(C(=O)OCC)C1/C=C/c1ccccc1 (configuration not stated)
inactive: growth inhibition [1] -4.58% | growth inhibition [2] 2.66% | viability increase [3] -3.71% | viability [4] 94.4% | viability [5] 83.1% | inhibition [6] 0.605% | RAM network inhibition [7] 7.42%

CCc1noc2c1/C(=N\O)CC(c1ccccc1)C2 (configuration not stated)
inactive: growth inhibition [1] 0.555% | growth inhibition [2] 4.22% | viability increase [3] 2.87% | viability [4] 83.3% | viability [5] 84.8% | inhibition [6] 1.78% | RAM network inhibition [7] -1.18%

CC1=C(C(N)=O)C(c2ccccc2)n2nc(-c3cccc(C)c3)nc2N1 (configuration not stated)
inactive: growth inhibition [1] 3.1% | growth inhibition [2] 2.56% | viability increase [3] -2.74% | viability [4] 98.9% | viability [5] 97.1% | inhibition [6] 0.79% | RAM network inhibition [7] 3.91%

COc1ccc(CNc2oc(C)nc2C#N)cc1
inactive: growth inhibition [1] -0.095% | growth inhibition [2] 5.62% | viability increase [3] -1.84% | viability [4] 98.6% | viability [5] 93.1% | inhibition [6] 0.24% | RAM network inhibition [7] 6.09%

O=C(Nc1ccc2nc(-c3cccnc3)[nH]c2c1)c1ccco1
inactive: growth inhibition [1] -2% | growth inhibition [2] -20.3% | viability increase [3] -2.85% | viability [4] 100% | viability [5] 97.4% | inhibition [6] 0.845% | RAM network inhibition [7] 4.67%

Cn1c(=O)oc2cc(S(=O)(=O)N3CCCc4ccccc43)ccc21
active: viability [4] 18.1% | viability [5] 23.5%
inactive: growth inhibition [1] -5.55% | growth inhibition [2] -1.98% | viability increase [3] -5.94% | inhibition [6] 1.96% | RAM network inhibition [7] 3.9%

CCCNC(=O)CS(=O)Cc1nc(-c2ccc(OC)cc2)oc1C (configuration not stated)
inactive: growth inhibition [1] -5.5% | growth inhibition [2] 19.6% | viability increase [3] -2.12% | viability [4] 97.2% | viability [5] 93.9% | inhibition [6] 1.62% | RAM network inhibition [7] 3.43%

CCC(C#CCN1CCCCC1)(CC)OCCC#N
inactive: growth inhibition [1] -4.58% | growth inhibition [2] -9.71% | viability increase [3] -1.94% | viability [4] 102% | viability [5] 97.6% | inhibition [6] 0.79% | RAM network inhibition [7] 4.07%

Cc1ccc(C)c(S(=O)(=O)Nc2ccc(O)cc2)c1
inactive: growth inhibition [1] -9.59% | growth inhibition [2] 11.7% | viability increase [3] -2.63% | viability [4] 101% | viability [5] 97% | inhibition [6] 1.44% | RAM network inhibition [7] 2.77%

CCN(CC)CCCN1C(=O)C(O)=C(C(C)=O)C1c1ccc(OC)cc1OC (configuration not stated)
inactive: growth inhibition [1] -0.68% | growth inhibition [2] -3.67% | viability increase [3] -2.64% | viability [4] 98.5% | viability [5] 92.4% | inhibition [6] 1.03% | RAM network inhibition [7] 1.44%

Cc1ccc(CNC(=O)CCCNS(=O)(=O)c2cccc3nonc23)cc1
inactive: growth inhibition [1] -4.66% | growth inhibition [2] 0.525% | viability increase [3] -1.25% | viability [4] 101% | viability [5] 101% | inhibition [6] -0.185% | RAM network inhibition [7] 3%

CCC(CC)C(=O)Nc1ccccc1NC(C)=O
inactive: growth inhibition [1] -3.13% | growth inhibition [2] 0.295% | viability increase [3] 0.4% | viability [4] 99.8% | viability [5] 98% | inhibition [6] 0.36% | RAM network inhibition [7] 4.35%

CCN(CC)P1(=O)OC(c2cc(OC)c(OC)c(OC)c2)=Nc2c1c(C)nn2-c1ccccc1 (configuration not stated)
inactive: growth inhibition [1] -7.12% | growth inhibition [2] -13.3% | viability increase [3] -2.38% | viability [4] 95.8% | viability [5] 92.8% | inhibition [6] 1.87% | RAM network inhibition [7] 2.4%

O=C(O)CCC(=O)N1CCc2cc(S(=O)(=O)N3CC=C(c4ccccc4)CC3)ccc21
inactive: growth inhibition [1] 5.99% | growth inhibition [2] 4.92% | viability increase [3] -2.14% | viability [4] 104% | viability [5] 93.9% | inhibition [6] 3.79% | RAM network inhibition [7] 7.9%

CN(C)C(=O)CSc1nnc(-c2cccnc2)n1-c1ccccc1
inactive: growth inhibition [1] -5.85% | growth inhibition [2] -5.54% | viability increase [3] -0.98% | viability [4] 98.6% | viability [5] 95.1% | inhibition [6] 1.36% | RAM network inhibition [7] 2.91%

CN1CCN(c2ncnc3c2sc2nc(N4CCCC4)c4c(c23)CC(C)(C)OC4)CC1
inactive: growth inhibition [1] -21.2% | growth inhibition [2] -18.1% | viability increase [3] -3.25% | viability [4] 99.6% | viability [5] 97.1% | inhibition [6] 0.735% | RAM network inhibition [7] -0.84%

CN(CC1CCCO1)S(=O)(=O)c1ccc(C(=O)Nc2nc(-c3ccccn3)cs2)cc1 (configuration not stated)
active: viability [4] 18.5% | viability [5] 23.1%
inactive: growth inhibition [1] -14.2% | growth inhibition [2] -14.7% | viability increase [3] -5.46% | inhibition [6] 2.57% | RAM network inhibition [7] 2.63%

CCCCN(C(=O)NC(=O)Nc1nc2ccc(OC)cc2s1)S(C)(=O)=O
inactive: growth inhibition [1] -2.28% | growth inhibition [2] -3.95% | viability increase [3] -0.44% | viability [4] 92.6% | viability [5] 103% | inhibition [6] -0.04% | RAM network inhibition [7] 1.09%

CC1=C(C(=O)Nc2ccccc2C)C(c2ccccc2)NC(=O)N1 (configuration not stated)
inactive: growth inhibition [1] 0.05% | growth inhibition [2] -7.71% | viability increase [3] -1.25% | viability [4] 97.9% | viability [5] 97.9% | inhibition [6] 1.01% | RAM network inhibition [7] 2.69%

CC(C)c1nc(SCC(=O)N2CCOCC2)c2c(=O)n(C)c(=O)n(C)c2n1
inactive: growth inhibition [1] 2.91% | growth inhibition [2] -8.92% | viability increase [3] -1.75% | viability [4] 102% | viability [5] 95.6% | inhibition [6] 2.57% | RAM network inhibition [7] -2.21%

CCc1ccc(C2CC(=O)N3CN(c4ccccc4)CSC3=C2C#N)cc1 (configuration not stated)
inactive: growth inhibition [1] 3.98% | growth inhibition [2] 21.7% | viability increase [3] -3.73% | viability [4] 101% | viability [5] 90.6% | inhibition [6] 1.68% | RAM network inhibition [7] -0.78%

CCOC(=O)N1CCN(C2CC(=O)N(c3ccccc3)C2=O)CC1 (configuration not stated)
inactive: growth inhibition [1] 4.38% | growth inhibition [2] 10.5% | viability increase [3] 0.58% | viability [4] 100% | viability [5] 101% | inhibition [6] 0.005% | RAM network inhibition [7] -0.04%

CC(=O)c1c(C)oc(C)c1CSCc1ccc(C(=O)O)o1
inactive: growth inhibition [1] -4.54% | growth inhibition [2] 0.22% | viability increase [3] -2.16% | viability [4] 95.7% | viability [5] 97.9% | inhibition [6] 0.665% | RAM network inhibition [7] 3.55%

O=C1c2ccccc2NC(c2ccccc2)N1c1ccc(O)cc1 (configuration not stated)
inactive: growth inhibition [1] -0.23% | growth inhibition [2] 1.65% | viability increase [3] -3.15% | viability [4] 87.1% | viability [5] 90.8% | inhibition [6] 1.19% | RAM network inhibition [7] 1.89%

O=C(CCSCCC(=O)NCc1ccco1)NCc1ccco1
inactive: growth inhibition [1] 3.59% | growth inhibition [2] 10.5% | viability increase [3] -1.12% | viability [4] 89% | viability [5] 96% | inhibition [6] 0.745% | RAM network inhibition [7] 6.5%

CC(C)CC(=O)Nc1c2c(nn1-c1ccc(F)cc1)CSC2
inactive: growth inhibition [1] -13.9% | growth inhibition [2] -14.5% | viability increase [3] -1.7% | viability [4] 91.1% | viability [5] 90.9% | inhibition [6] 1.46% | RAM network inhibition [7] 5.43%

COc1ccc2c(Cl)c(C(=O)NC3CCS(=O)(=O)C3)sc2c1 (configuration not stated)
inactive: growth inhibition [1] 1.61% | growth inhibition [2] -6.69% | viability increase [3] 2.14% | viability [4] 93.3% | viability [5] 99.3% | inhibition [6] 1.92% | RAM network inhibition [7] 1.43%

Cc1cc2cc(CNS(=O)(=O)N(C)C)ccc2[nH]1
inactive: growth inhibition [1] 0.12% | growth inhibition [2] -6.88% | viability increase [3] -0.59% | viability [4] 101% | viability [5] 106% | inhibition [6] 1.48% | RAM network inhibition [7] 3.27%

O=C(Nc1ccccc1)N(CCCN1CCOCC1)Cc1cccs1
inactive: growth inhibition [1] -1.32% | growth inhibition [2] 9.1% | viability increase [3] -3.05% | viability [4] 96.3% | viability [5] 93.9% | inhibition [6] 2.5% | RAM network inhibition [7] 0.88%

O=C(NCCCN1CCCCC1)C1(S(=O)(=O)c2ccc(Cl)cc2)CC1
inactive: growth inhibition [1] -12.4% | growth inhibition [2] -14% | viability increase [3] -1.07% | viability [4] 103% | viability [5] 97.2% | inhibition [6] 1.6% | RAM network inhibition [7] 2.82%

O=C1C2CCCN2C(c2ccccc2F)N1c1cccc(Cl)c1 (configuration not stated)
inactive: growth inhibition [1] 1.87% | growth inhibition [2] 1.65% | viability increase [3] -0.32% | viability [4] 97.8% | viability [5] 102% | inhibition [6] -0.43% | RAM network inhibition [7] 1.7%

CCOc1ccc2[nH]cc(S(=O)(=O)c3ccc(F)cc3)c(=O)c2c1
inactive: growth inhibition [1] -4.64% | growth inhibition [2] -19.8% | viability increase [3] -0.98% | viability [4] 78.7% | viability [5] 87.2% | inhibition [6] 0.455% | RAM network inhibition [7] 2.36%

CC(=O)N1CCC(C(=O)Nc2ccccc2)(N(Cc2ccccc2)C(=O)c2cccnc2)CC1
inactive: growth inhibition [1] -2.38% | growth inhibition [2] 4.33% | viability increase [3] -0.15% | viability [4] 95.7% | viability [5] 86.7% | inhibition [6] 1.47% | RAM network inhibition [7] -1.39%

O=S(=O)(c1cccs1)n1nnc2ccccc21
inactive: growth inhibition [1] -1.66% | growth inhibition [2] -8.55% | viability increase [3] -0.18% | viability [4] 103% | viability [5] 105% | inhibition [6] 1.33% | RAM network inhibition [7] 0.48%

Cc1cc(NC(=O)c2cn(C3CCCCC3)c(=O)c3c2c2ccccc2n3C)no1
inactive: growth inhibition [1] -5.84% | growth inhibition [2] 11.9% | viability increase [3] -3.21% | viability [4] 71.7% | viability [5] 71.7% | inhibition [6] 1.8% | RAM network inhibition [7] 7.54%

COc1ccc(CSc2nnnn2C)cc1F
inactive: growth inhibition [1] -3.21% | growth inhibition [2] 4.8% | viability increase [3] -0.89% | viability [4] 91.4% | viability [5] 95% | inhibition [6] 2.62% | RAM network inhibition [7] -0.46%
